The results in this text go back to ChEMBL document CHEMBL3864147, “Antioxidant and anti-inflammatory neolignans from the seeds of hawthorn” (Bioorg Med Chem Lett, 2016).

Series [1] in a line: Antiinflammatory activity in mouse RAW264.7 cells assessed as inhibition of LPS-induced nitric oxide production at 50 uM after 24 hrs by Griess assay relative to control. The settings on record: RAW264.7, 24 h. The class given is functional. The procedure, abridged: (§1)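 RAW264.7 cells (5 × 10^5/mL) pre-treated with samples at 100, 50, 10 or 1 µM, then LPS (100 ng/mL) for 24 h. Nitrite in medium measured by mixing with equal volume Griess reagent (1% sulfanilamide in 5% H3PO4, 0.1% N-naphthyl-ethylenediamine), 10 min at 37 °C, absorbance 540 nm; quantified against NaNO2 standard curve; minocycline as positive control.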
(Nitrite, measured by Griess reagent, commonly stands in for NO production.)

The nature of series [2]: Antiinflammatory activity in mouse RAW264.7 cells assessed as inhibition of LPS-induced nitric oxide production after 24 hrs by Griess assay. The format is functional, cell-based. The settings on record: RAW264.7, 24 h. Summed up:
as §1

The nature of series [3]: Antioxidant activity assessed as ferric ion reducing activity by measuring Fe2+ levels using fe3+-TPTZ at 3000 ug/ml after 30 mins by FRAP assay. The format is functional. The procedure, abridged: (§2)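 FRAP reagent: 300 mM acetate buffer pH 3.6, 10 mM TPTZ in 40 mM HCl, 20 mM FeCl3. Sample (3000, 1500, 750, 375 µg/mL solutions) mixed with reagent, 30 min at 37 °C, absorbance 593 nm. Values expressed as µM Fe2+ from FeSO4 calibration curve (5–450 µM).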

Series [4] is described as follows: Antioxidant activity assessed as ferric ion reducing activity by measuring Fe2+ levels using fe3+-TPTZ at 1500 ug/ml after 30 mins by FRAP assay. The format is functional. Summed up:
as §2

A short description of series [5]: Antioxidant activity assessed as ferric ion reducing activity by measuring Fe2+ levels using fe3+-TPTZ at 750 ug/ml after 30 mins by FRAP assay. The class given is functional. The procedure, abridged:
as §2

The species entered for the next series is Mus musculus. Nature of the series: Cytotoxicity against mouse RAW264.7 cells assessed as effect on cell viability at 100 uM preincubated for 1 hr followed by LPS stimulation measured after 24 hrs by MTT assay. The class given is toxicity, cell-based. The settings on record: raw264.7, 24 h. The procedure, abridged: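 RAW264.7 cells in DMEM with 10% FBS and penicillin/streptomycin at 37 °C, 5% CO2, seeded 5 × 10^5 cells/well; treated with samples (100 µM) 1 h, then LPS (100 ng/mL) 24 h. MTT (0.25 mg/mL) added for 4 h; formazan read at 540 nm; untreated cells as control.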
For orientation: Tetrazolium dyes change colour on reduction, which living cells bring about.

Series [6] is described as follows: Antiinflammatory activity in mouse RAW264.7 cells assessed as inhibition of LPS-induced TNFalpha production after 24 hrs by ELISA. The format is functional, cell-based. Particulars: RAW264.7, 24 h. The procedure, abridged: (§3)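 RAW264.7 cells plated at 5 × 10^5/mL, pre-treated with samples at 100, 50, 10 or 1 µM, then stimulated with LPS (100 ng/mL) for 24 h. TNF-α in the medium measured by ELISA kit per manufacturer's instructions and quantified from a standard curve; silybin as positive control.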
(In general: ELISA stands for enzyme-linked immunosorbent assay.)

The nature of series [7]: Antioxidant activity assessed as DPPH radical scavenging activity incubated in dark for 30 mins. The class given is functional. The procedure, abridged: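 Samples (0.4 mM stock, 5–40 µL series) and DPPH (2 mM stock, 20 µL) in ethanol, made to 200 µL with ethanol; incubated 30 min in dark at 37 °C; absorbance at 517 nm. Ethanol replaced sample as blank.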
Series [8] can be described thus: Antiinflammatory activity in mouse RAW264.7 cells assessed as inhibition of LPS-induced TNFalpha production at 1 uM after 24 hrs by ELISA relative to control. The format is functional. Particulars: RAW264.7, 24 h. The procedure, abridged:
as §3

A short description of series [9]: Antioxidant activity assessed as ferric ion reducing activity by measuring Fe2+ levels using fe3+-TPTZ at 375 ug/ml after 30 mins by FRAP assay. The format is functional. The procedure, abridged:
as §2

A short description of series [10]: Antioxidant activity assessed as ABTS radical scavenging activity after 30 mins. The class given is functional. Summed up: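 ABTS radical generated by 7 mM ABTS plus 2.4 mM potassium persulfate, 12 h dark at room temperature, diluted in ethanol to OD 0.700 at 734 nm. Samples at several concentrations mixed with ABTS+ solution, 30 min at 37 °C, read at 734 nm; ethanol blank; percent scavenging calculated relative to blank.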

Series [11] can be described thus: Antiinflammatory activity in mouse RAW264.7 cells assessed as inhibition of LPS-induced TNFalpha production at 10 uM after 24 hrs by ELISA relative to control. Particulars: RAW264.7, 24 h. The format is functional. The procedure, abridged:
as §3

The nature of series [12]: Antiinflammatory activity in mouse RAW264.7 cells assessed as inhibition of LPS-induced nitric oxide production at 10 uM after 24 hrs by Griess assay relative to control. The class given is functional. The settings on record: RAW264.7, 24 h. The procedure, abridged:
as §1

Series [13] can be described thus: Antiinflammatory activity in mouse RAW264.7 cells assessed as inhibition of LPS-induced nitric oxide production at 100 uM after 24 hrs by Griess assay relative to control. The format is functional. Particulars: RAW264.7, 24 h. The procedure, abridged:
as §1

Series [14] is described as follows: Antiinflammatory activity in mouse RAW264.7 cells assessed as inhibition of LPS-induced TNFalpha production at 100 uM after 24 hrs by ELISA relative to control. The format is functional. Particulars: RAW264.7, 24 h. Summed up: as §3
Series [15] is described as follows: Antiinflammatory activity in mouse RAW264.7 cells assessed as inhibition of LPS-induced nitric oxide production at 1 uM after 24 hrs by Griess assay relative to control. The class given is functional. Particulars: RAW264.7, 24 h. The procedure, abridged:
as §1

Series [16] in a line: Antiinflammatory activity in mouse RAW264.7 cells assessed as inhibition of LPS-induced TNFalpha production at 50 uM after 24 hrs by ELISA relative to control. The format is functional. The settings on record: RAW264.7, 24 h. Summed up: as §3

On to `CCO[C@H](c1ccc(O[C@@H](CO)[C@@H](O)c2ccc(O)c(OC)c2)c(OC)c1)[C@@H](CO)c1ccc(O)c(OC)c1`, for which the results for the inhibition at 50 µM in series [1] and in series [16] were 40.2% and 11.4%, respectively. In addition, the IC50 was 66.4 µM in series [2], above 100 µM in series [6], 79.6 µM in [7] and 7.1 µM in [10]. Also, the Activity was 134 µmol/L in [3]; 96.8 µmol/L in series [4]; 62.7 µmol/L in series [5]; “Non-Toxic” in the series filed under Mus musculus; 38.6 µmol/L in series [9]. Further, the inhibition at 1 µM was -2.2% in [8] and 4.7% in series [15]. The figures for the inhibition at 10 µM in series [11] and in series [12] were 3.1% and 18.2%, respectively. In addition, the results for the inhibition at 100 µM in [13] and in series [14] were 62.6% and 29.2%, respectively.
For the compound `COc1cc([C@@H](CO)[C@H](OC)c2ccc(O[C@H](CO)[C@@H](O)c3ccc(O)c(OC)c3)c(OC)c2)ccc1O`, the values for the inhibition at 50 µM in series [1] and in [16] were 42.1% and 9.3%, respectively. Also, the 50% inhibitory concentration (IC50) is 62.9 µM in series [2], above 100 µM in series [6], 67.2 µM in series [7] and 7.8 µM in [10]. Also, the Activity in [3] is 128 µmol/L; in series [4] it was 106 µmol/L; in series [5], 73 µmol/L; in the series filed under Mus musculus it was “Non-Toxic”; in [9] it was 45.8 µmol/L. For the same compound, the inhibition at 1 µM in series [8] was -1.2%; in series [15], 5.7%. The inhibition at 10 µM is 2.9% in series [11] and 22.1% in series [12]. Also, the results for the inhibition at 100 µM in series [13] and in [14] were 61.2% and 17.1%, respectively.
Turning to `COc1cc([C@@H](O)[C@@H](CO)Oc2ccc([C@@H](OC)[C@H](O)CO)cc2OC)ccc1O`, the inhibition at 50 µM came to 3.8% in series [1] and 42.4% in series [16]. Also, the concentration for half-maximal inhibition (IC50) was above 100 µM in series [2], 47.9 µM in series [6], 114 µM in series [7] and 12.9 µM in [10]. Besides, the Activity is 102 µmol/L in [3]; 78.3 µmol/L in series [4]; 54.1 µmol/L in [5]; “Non-Toxic” in the series filed under Mus musculus; 32.5 µmol/L in [9]. Besides, the inhibition at 1 µM in [8] was 4.5%; in series [15] it was 0.3%. The inhibition at 10 µM in [11] is 24.5%; in series [12], -2.2%. For the same compound, the inhibition at 100 µM in series [13] came to 8.2%; in series [14], 69.3%.
For the compound `COc1cc([C@@H](O)[C@@H](CO)Oc2c(OC)cc([C@@H](O)[C@H](O)CO)cc2OC)ccc1O`, the inhibition at 50 µM in series [1] was found to be 1.1%; in [16] it was 23.2%. The IC50 was above 100 µM in series [2], above 100 µM in series [6], 138 µM in [7] and 11.8 µM in series [10]. Also, the Activity in series [3] is 127 µmol/L; in [4], 89.1 µmol/L; in [5], 60 µmol/L; in the series filed under Mus musculus, “Non-Toxic”; in [9] it was 37.1 µmol/L. Besides, the inhibition at 1 µM in [8] is 2.3%; in series [15] it was -3.1%. For the same compound, the inhibition at 10 µM in series [11] is 14.1%; in [12], -1.8%. Moreover, the inhibition at 100 µM in series [13] is 2.7%; in series [14], 45.8%.
For `COc1cc([C@@H](O)[C@@H](CO)Oc2ccc([C@@H](O)[C@H](O)CO)cc2OC)ccc1O`, the values for the inhibition at 50 µM in [1] and in [16] were 2.6% and 30.8%, respectively. For the same compound, the IC50 is above 100 µM in series [2], 94.2 µM in [6], 89 µM in series [7] and 10.7 µM in [10]. Moreover, the Activity in series [3] was 66.3 µmol/L; in [4], 26 µmol/L; in series [5], 18.5 µmol/L; in the series listed under Mus musculus, “Non-Toxic”; in series [9] it was 12 µmol/L. Besides, the results for the inhibition at 1 µM in series [8] and in series [15] were 2.4% and -1.2%, respectively. Further, the inhibition at 10 µM in [11] was 21.2%; in series [12] it was -2.9%. Also, the figures for the inhibition at 100 µM in series [13] and in [14] were 4.4% and 52.5%, respectively.

The inhibition is the change of the read-out against control, counted positive when it falls. Broadly, the IC50 is the concentration that inhibits the measured activity by half.
